Among the data in ChEMBL document CHEMBL1126792, “Structure-activity relationships of beta-D-(2S,5R)- and alpha-D-(2S,5S)-1,3-oxathiolanyl nucleosides as potential anti-HIV agents” (J Med Chem, 1993) are EC50 and IC50 values, retold here.

The subject of assay [1] is Human immunodeficiency virus 1. Briefly: Concentration required for antiviral activity in PBMC (human peripheral blood mononuclear cells) infected with HIV-1 strain LAV. Format: functional, organism-based. In outline:
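Human PBM cells infected with HIV-1 strain LAV. EC50 is the concentration giving 50% inhibition of virus production, measured as reverse transcriptase (RT) levels in culture supernatant. Values are the mean of triplicates, calculated by the median method.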

Assay [2] has as its system Human immunodeficiency virus 1. In words: Inhibition of cell growth against HIV-1 infected PBM (Human peripheral blood mononuclear) cells. It is filed as functional, organism-based. In outline:
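Growth of human PBM cells measured in cytotoxicity assay; IC50 = concentration giving 50% inhibition of cell growth; mean of triplicate values, calculated by the median method.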

The test system of assay [3] is Vero. Briefly: Inhibition of cell growth in vero cells. Particulars: Chlorocebus sabaeus. It is filed as functional, cell-based. In outline: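 Vero cell cytotoxicity assay; IC50 = concentration giving 50% inhibition of cell growth; mean of triplicate values, calculated by the median method.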
The mark [4] stands for this setting: Human immunodeficiency virus 1, PBMC.

As to `Nc1ccn([C@H]2CO[C@@H](CO)O2)c(=O)n1`, in assay [1] (setting [4]), the EC50 was found to be 0.016 µM.

Consider `Cc1cn([C@@H]2CS[C@@H](CO)O2)c(=O)[nH]c1=O`, for which the IC50 in assay [2] and in assay [3] was > 100 µM in each case. The EC50 in assay [1] (setting [4]) was > 100 µM.

For the compound `Cc1cn([C@H]2CS[C@@H](CO)O2)c(=O)nc1N`, the IC50 in assay [2] and in assay [3] was > 100 µM in each case. In assay [1] (setting [4]), this compound displayed an EC50 of 0.172 µM.

For `CNc1ncnc2c1ncn2[C@@H]1CS[C@@H](CO)O1`, the IC50 in assay [2] and in assay [3] was > 100 µM throughout. Further, the EC50 in assay [1] (setting [4]) came out at 11.7 µM.

In the case of `Cc1cn([C@@H]2CS[C@@H](CO)O2)c(=O)nc1N`, the IC50 in assay [2] and in assay [3] was > 100 µM each time. Moreover, the EC50 in assay [1] (setting [4]) was > 100 µM.

Take `O=c1[nH]c(=O)n([C@H]2CS[C@@H](CO)O2)cc1Br`: the IC50 in assay [2] and in assay [3] was > 100 µM throughout. The EC50 in assay [1] (setting [4]) was > 100 µM.

For the compound `Nc1nc(Cl)c2ncn([C@@H]3CS[C@@H](CO)O3)c2n1`, the IC50 in assay [2] and in assay [3] was > 100 µM each time. In addition, the response in assay [1] (setting [4]) was half-maximal at 5.6 µM (EC50).

Take `Nc1nc(=O)n([C@H]2CS[C@@H](CO)O2)cc1I`: the IC50 in assay [2] and in assay [3] was > 100 µM in each case. This compound registered an EC50 in assay [1] (setting [4]) of 1.9 µM.

As to `Nc1ncnc2c1ncn2[C@H]1CS[C@@H](CO)O1`, the IC50 in assay [2] and in assay [3] was > 100 µM each time. The compound also showed an EC50 in assay [1] (setting [4]) of 0.28 µM.

With `O=c1[nH]c(=O)n([C@@H]2CS[C@@H](CO)O2)cc1Cl`, the IC50 in assay [2] and in assay [3] was > 100 µM each time. For the same compound, in assay [1] (setting [4]), the EC50 is > 100 µM.

`O=c1ccn([C@H]2CS[C@@H](CO)O2)c(=O)[nH]1`: the IC50 in assay [2] and in assay [3] was > 100 µM each time. Besides, the EC50 in assay [1] (setting [4]) came out at 94.7 µM.

Turning to `O=c1[nH]c(=O)n([C@H]2CS[C@@H](CO)O2)cc1I`, the IC50 in assay [2] and in assay [3] was > 100 µM each time. Also, the EC50 in assay [1] (setting [4]) is 29.3 µM.

In assay [1] (setting [4]), `Nc1nc2c(ncn2[C@H]2CO[C@@H](CO)O2)c(=O)[nH]1` yielded an EC50 of 0.03 µM.

For the compound `Nc1nc(O)c2ncn([C@H]3CS[C@@H](CO)O3)c2n1`, the IC50 in assay [2] and in assay [3] was > 100 µM each time. The EC50 in assay [1] (setting [4]) came out at 0.83 µM.

As to `Nc1nc(O)c2ncn([C@@H]3CS[C@@H](CO)O3)c2n1`, the IC50 in assay [2] was > 100 µM; in assay [3] it was 63.6 µM. In assay [1] (setting [4]), this compound yielded a concentration for a half-maximal effect (EC50) of 7.62 µM.

With `OC[C@H]1O[C@H](n2cnc3c(Cl)ncnc32)CS1`, the IC50 in assay [2] is > 100 µM; in assay [3], 86.1 µM. The same compound came in with an EC50 in assay [1] (setting [4]) of 2.7 µM.

`O=c1[nH]c(=O)n([C@@H]2CS[C@@H](CO)O2)cc1Br`: the IC50 in assay [2] and in assay [3] was > 100 µM in each case. In addition, the EC50 in assay [1] (setting [4]) was > 100 µM.

As for `O=c1[nH]c(=O)n([C@H]2CS[C@@H](CO)O2)cc1F`, the IC50 in assay [2] and in assay [3] was > 100 µM in each case. For the same compound, the EC50 in assay [1] (setting [4]) was determined as 6.3 µM.

As to `CNc1ncnc2c1ncn2[C@H]1CS[C@@H](CO)O1`, the IC50 in assay [2] and in assay [3] was > 100 µM in each case. Further, a half-maximal response in assay [1] (setting [4]) (EC50) required 1.1 µM.

As to `Nc1nc(F)nc2c1ncn2[C@@H]1CS[C@@H](CO)O1`, the IC50 in assay [2] was > 100 µM; in assay [3], 45.4 µM. The compound also came in with an EC50 in assay [1] (setting [4]) of 61.9 µM.

Consider `Nc1ncnc2c1ncn2[C@@H]1CS[C@@H](CO)O1`, for which the IC50 in assay [2] and in assay [3] was > 100 µM each time. Also, the EC50 in assay [1] (setting [4]) is 11.9 µM.

Take `Nc1ccn([C@@H]2CS[C@@H](CO)O2)c(=O)n1`: the IC50 in assay [2] and in assay [3] was > 100 µM throughout. In addition, the EC50 in assay [1] (setting [4]) is > 100 µM.

For `Nc1nc(=O)n([C@@H]2CS[C@@H](CO)O2)cc1Cl`, the IC50 was > 100 µM in assay [2] and 31.2 µM in assay [3]. Moreover, the EC50 in assay [1] (setting [4]) is > 100 µM.

Turning to `OC[C@H]1O[C@@H](n2cnc3c(O)ncnc32)CS1`, the IC50 in assay [2] and in assay [3] was > 100 µM each time. A half-maximal effect in assay [1] (setting [4]) (EC50) was put at 0.05 µM.

With `Nc1nc(=O)n([C@H]2CS[C@@H](CO)O2)cc1Br`, the IC50 in assay [2] and in assay [3] was > 100 µM in each case. Further, the EC50 in assay [1] (setting [4]) came out at 0.012 µM.

In the case of `O=c1[nH]c(=O)n([C@@H]2CS[C@@H](CO)O2)cc1I`, the IC50 in assay [2] and in assay [3] was > 100 µM throughout. The compound further showed an EC50 in assay [1] (setting [4]) of 112 µM.

As for `Nc1nc(=O)n([C@@H]2CS[C@@H](CO)O2)cc1I`, the IC50 in assay [2] and in assay [3] was > 100 µM throughout. Besides, in assay [1] (setting [4]), the EC50 was found to be 0.28 µM.

For the compound `Nc1nc(=O)n([C@@H]2CS[C@@H](CO)O2)cc1Br`, the concentration for half-maximal inhibition (IC50) in assay [2] and in assay [3] was > 100 µM in each case. For the same compound, the EC50 in assay [1] (setting [4]) was > 100 µM.

For the compound `Cc1cn([C@H]2CS[C@@H](CO)O2)c(=O)[nH]c1=O`, the IC50 in assay [2] and in assay [3] was > 100 µM each time. Also, in assay [1] (setting [4]), the EC50 amounted to 11.6 µM.

On to `Nc1nc(=O)n([C@H]2CS[C@@H](CO)O2)cc1F`, for which the 50% inhibitory concentration (IC50) in assay [2] and in assay [3] was > 100 µM in each case. In assay [1] (setting [4]), this compound returned an EC50 of 0.38 µM.

`OC[C@H]1O[C@@H](n2cnc3c(Cl)ncnc32)CS1`: the IC50 in assay [2] is > 100 µM; in assay [3], 46.5 µM. In assay [1] (setting [4]), this compound came in with an EC50 of 0.48 µM.

As to `Nc1nc(F)nc2c1ncn2[C@H]1CS[C@@H](CO)O1`, the results for the IC50 in assay [2] and in assay [3] were > 100 µM and 5.6 µM, respectively. Besides, the midpoint of the response in assay [1] (setting [4]), the EC50, lay at 2.8 µM.

Regarding `Nc1nc(=O)n([C@H]2CS[C@@H](CO)O2)cc1Cl`, the IC50 in assay [2] and in assay [3] was > 100 µM in each case. Moreover, it took 0.28 µM to reach a half-maximal effect in assay [1] (setting [4]) (EC50).

Turning to `Nc1nc(=O)n([C@@H]2CS[C@@H](CO)O2)cc1F`, the IC50 in assay [2] and in assay [3] was > 100 µM throughout. For the same compound, the EC50 in assay [1] (setting [4]) came to 77.5 µM.

Regarding `OC[C@H]1O[C@H](n2cnc3c(O)ncnc32)CS1`, the IC50 in assay [2] and in assay [3] was > 100 µM throughout. Also, the EC50 in assay [1] (setting [4]) was > 100 µM.

On to `O=c1[nH]c(=O)n([C@H]2CS[C@@H](CO)O2)cc1Cl`, for which the IC50 in assay [2] and in assay [3] was > 100 µM throughout. The compound further had a half-maximal effective concentration (EC50) in assay [1] (setting [4]) of 30.4 µM.

With `Nc1nc(Cl)c2ncn([C@H]3CS[C@@H](CO)O3)c2n1` (racemic), the half-maximal inhibitory concentration (IC50) in assay [2] and in assay [3] was > 100 µM throughout. Besides, in assay [1] (setting [4]), the EC50 was 0.52 µM.

`Nc1ccn([C@@H]2CS[C@H](CO)O2)c(=O)n1` [LAMIVUDINE]: the IC50 in assay [2] and in assay [3] was > 100 µM each time. This compound also returned an EC50 in assay [1] (pbmc) of 0.0018 µM.

`Cc1cn([C@H]2C[C@H](N=[N+]=[N-])[C@@H](CO)O2)c(=O)[nH]c1=O` [ZIDOVUDINE]: the IC50 in assay [2] and in assay [3] was > 100 µM throughout. In addition, in assay [1] (setting [4]), it took 0.004 µM to reach a half-maximal effect (EC50).

A word on the EC50: it is the concentration giving half of the maximal effect. Lower therefore signals higher potency in that assay. Broadly, the IC50 is the concentration that inhibits the measured activity by half. Higher therefore signals weaker potency in that assay.
